ChEMBL document CHEMBL3525925, “In vitro studies on the oxidative metabolism of 20(s)-ginsenoside Rh2 in human, monkey, dog, rat, and mouse liver microsomes, and human liver s9” (Drug Metab Dispos, 2012)

Columns and labels:
[1] = Drug level in cynomolgus monkey liver microsomes treated with 10 uM 20(S)-ginsenoside Rh2 for 60 mins by MS2 spectra; type: ADME, Macaca fascicularis; details: 1 h
In short: (§1)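 Rh2 at 10 μM final (from methanol stock; 0.1% v/v methanol final) in 100 mM potassium phosphate pH 7.4 with 2 mM NADPH, open-to-air tubes at 37°C. 3 min preincubation, then started with liver microsomes or S9 at 1 mg/ml protein. Incubated 60 min, stopped with equal volume ice-cold acetonitrile. Controls lacked NADPH; duplicates. Metabolites detected by LC/ion-trap MSn.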

[2] = system: Liver microsome; experiment: Drug level in Sprague-Dawley rat liver microsomes treated with 10 uM 20(S)-ginsenoside Rh2 for 60 mins by MS2 spectra; type: ADME; details: 1 h; in short: as §1
[3] = system: Liver; experiment: Retention time in human liver S9 fraction treated with 10 uM 20(S)-ginsenoside Rh2 by MS2 spectra; type: ADME, subcellular
In short: (§2)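 Samples: incubation mixed with equal volume methanol, centrifuged at 14,000g for 5 min, dried under nitrogen at 40°C, reconstituted. Separated on Eclipse XDB-C18 (4.6 × 150 mm, 5 μm) at 0.5 ml/min. Gradient: 0.1% formic acid in methanol against 0.1% formic acid in 5 mM ammonium acetate, 70% to 100% organic over 17 min. Ion-trap MSn detection.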

[4] = system: Liver microsome; experiment: Drug level in human liver microsomes treated with 10 uM 20(S)-ginsenoside Rh2 for 60 mins by MS2 spectra; type: ADME; details: 1 h; in short: as §1
[5] = system: Liver microsome; experiment: Drug level in beagle dog liver microsomes treated with 10 uM 20(S)-ginsenoside Rh2 for 60 mins by MS2 spectra; type: ADME, Canis lupus familiaris; details: 1 h; in short: as §1
[6] = system: Liver cytosol; experiment: Drug metabolism in human liver cytosol assessed as 26-carboxy,20(S)-Ginsenoside Rh2 formation at 10 uM by LC/MS analysis in presence of 50 uM 4-methylpyrazole alcohol dehydrogenase inhibitor; type: ADME
In short: (§3)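 Pooled human liver cytosol (1 mg/ml) with 2 mM NAD+ and inhibitor in 100 mM potassium phosphate pH 7.4; inhibitors given from DMSO, 0.1% v/v final. After 15 min preincubation at 37°C, started with 10 μM M1-1 or 26-aldehyde-Rh2. Run 60 min, stopped with ice-cold acetonitrile. Duplicates, uninhibited controls; M2-3 acid measured by LC/MSn.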

[7] = system: Liver cytosol; experiment: Drug metabolism in human liver cytosol assessed as 26-carboxy,20(S)-Ginsenoside Rh2 formation at 10 uM by LC/MS analysis in presence of 50 uM disulfiram aldehyde dehydrogenase inhibitor; type: ADME; in short: as §3
[8] = system: Liver; experiment: Drug level in CD-1 mouse liver microsomes treated with 10 uM 20(S)-ginsenoside Rh2 for 60 mins by MS2 spectra; type: ADME; details: 1 h; in short: as §1
[9] = system: Liver cytosol; experiment: Drug metabolism in human liver cytosol assessed as 26-carboxy,20(S)-Ginsenoside Rh2 formation at 10 uM by LC/MS analysis in presence of 100 uM raloxifene aldehyde oxidase inhibitor; type: ADME; details: in the assay text read “100 nM raloxifene” for “100 uM raloxifene”; in short: as §3
[10] = system: Liver microsome; experiment: Retention time in human liver microsomes treated with 10 uM 20(S)-ginsenoside Rh2 by MS2 spectra; type: ADME; in short: as §2
[11] = biological target: Cytochrome P450 3A4 (Homo sapiens, UniProt P08684); experiment: Drug level in human recombinant CYP3A4 treated with 10 uM 20(S)-ginsenoside Rh2 for 60 mins by MS2 spectra; type: ADME; details: recombinant enzyme, 1 h
Chain of Cytochrome P450 3A4 (P08684 whole entry): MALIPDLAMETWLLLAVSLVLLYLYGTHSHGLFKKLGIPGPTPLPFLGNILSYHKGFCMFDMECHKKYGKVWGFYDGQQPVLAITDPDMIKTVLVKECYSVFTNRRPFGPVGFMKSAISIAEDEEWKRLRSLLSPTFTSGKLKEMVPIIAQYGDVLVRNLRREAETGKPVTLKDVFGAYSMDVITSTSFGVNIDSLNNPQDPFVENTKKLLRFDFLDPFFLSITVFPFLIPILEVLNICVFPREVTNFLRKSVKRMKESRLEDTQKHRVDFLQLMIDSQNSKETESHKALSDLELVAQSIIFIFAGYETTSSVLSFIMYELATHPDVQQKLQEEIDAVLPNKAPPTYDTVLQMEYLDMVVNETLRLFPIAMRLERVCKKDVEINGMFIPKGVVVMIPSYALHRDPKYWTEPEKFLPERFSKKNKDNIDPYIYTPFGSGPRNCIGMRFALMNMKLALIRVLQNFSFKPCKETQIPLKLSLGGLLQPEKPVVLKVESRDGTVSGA
In short: (§4)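 Recombinant human P450 (50 nM) with 10 μM Rh2 under the microsomal conditions: 100 mM potassium phosphate pH 7.4, 2 mM NADPH, 37°C for 60 min. Stopped with equal volume ice-cold acetonitrile. Run in duplicate; products analysed by LC/ion-trap MSn.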

[12] = system: Liver; experiment: Drug level in human liver S9 fraction treated with 10 uM 20(S)-ginsenoside Rh2 for 60 mins by MS2 spectra; type: ADME, subcellular; details: s9, 1 h; in short: as §1
[13] = biological target: Cytochrome P450 3A5 (Homo sapiens, UniProt P20815); experiment: Drug level in human recombinant CYP3A5 treated with 10 uM 20(S)-ginsenoside Rh2 for 60 mins by MS2 spectra; type: ADME; details: recombinant enzyme, 1 h; in short: as §4
Chain of Cytochrome P450 3A5 (P20815 whole entry): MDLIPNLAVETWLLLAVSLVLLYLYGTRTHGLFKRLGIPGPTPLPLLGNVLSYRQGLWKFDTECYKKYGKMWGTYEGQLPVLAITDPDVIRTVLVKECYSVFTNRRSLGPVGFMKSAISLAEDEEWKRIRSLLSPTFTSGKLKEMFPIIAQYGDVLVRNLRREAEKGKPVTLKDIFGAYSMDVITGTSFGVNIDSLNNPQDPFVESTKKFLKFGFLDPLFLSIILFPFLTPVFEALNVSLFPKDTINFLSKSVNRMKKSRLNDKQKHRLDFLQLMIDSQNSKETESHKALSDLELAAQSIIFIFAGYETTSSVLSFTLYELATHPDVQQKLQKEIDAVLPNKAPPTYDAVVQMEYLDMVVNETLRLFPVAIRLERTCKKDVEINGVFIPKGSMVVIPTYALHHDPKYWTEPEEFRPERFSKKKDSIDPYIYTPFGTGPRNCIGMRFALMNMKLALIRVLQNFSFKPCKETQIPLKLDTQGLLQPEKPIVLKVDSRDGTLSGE

[14] = Retention time in cynomolgus monkey liver microsomes treated with 10 uM 20(S)-ginsenoside Rh2 by MS2 spectra; type: ADME, Macaca fascicularis; in short: as §2

Drug metabolism [1] | Drug metabolism [2] | Retention_time [3] | Drug metabolism [4] | Drug metabolism [5] | Drug metabolism [6] | Drug metabolism [7] | Drug metabolism [8] | Drug metabolism [9] | Retention_time [10] | Drug metabolism [11] | Drug metabolism [12] | Drug metabolism [13] | Retention_time [14] | SMILES
metabolite_detected | metabolite_detected | 16.7 min | metabolite_detected | metabolite_detected | metabolite_not_detected | metabolite_not_detected | metabolite_detected | metabolite_not_detected | 16.7 min | metabolite_detected | metabolite_detected | metabolite_detected |  | C/C(=C\CC[C@](C)(O)[C@H]1CC[C@]2(C)[C@@H]1[C@H](O)C[C@@H]1[C@@]3(C)CC[C@H](O[C@@H]4O[C@H](CO)[C@@H](O)[C@H](O)[C@H]4O)C(C)(C)[C@@H]3CC[C@]12C)CO
metabolite_detected | metabolite_not_detected |  | metabolite_not_detected | metabolite_not_detected |  |  | metabolite_not_detected |  |  | metabolite_not_detected | metabolite_not_detected | metabolite_not_detected | 10.6 min | CC(C)(O)C(CC[C@](C)(O)[C@H]1CC[C@]2(C)[C@@H]1[C@H](O)C[C@@H]1[C@@]3(C)CC[C@H](O[C@@H]4O[C@H](CO)[C@@H](O)[C@H](O)[C@H]4O)C(C)(C)[C@@H]3CC[C@]12C)SC[C@H](NC(=O)CC[C@H](N)C(=O)O)C(=O)NCC(=O)O (some centres not stated)
